# In ChEMBL document CHEMBL1155439, “Transient receptor potential ankyrin 1 (TRPA1) channel as emerging target for novel analgesics and anti-inflammatory agents” (J Med Chem, 2010):
# Columns and labels:
# [1] = target: T1, Transient receptor potential cation channel subfamily A member 1 (Homo sapiens, UniProt O75762); assay: Activation of TRPA1 channel
# In short: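 Cell lines transfected with TRPA1 and loaded with a calcium-sensitive dye, read on FLIPR. Calcium influx is counted as the change in fluorescence above background. Each material was tested by preincubation or by direct addition. Calcium counts are expressed as a percentage of the control calcium count.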
# [2] = target: T1, Transient receptor potential cation channel subfamily A member 1; assay: Antagonist activity at human TRPA1 channel assessed as inhibition of allyl isothiocyanate-induced intracellular calcium influx; format: functional, cell-based
# [3] = target: T2, Transient receptor potential cation channel subfamily A member 1 (Rattus norvegicus, UniProt Q6RI86); assay: Agonist activity at rat TRPA1 channel expressed in HEK293 cells assessed as increase in intracellular calcium influx; format: functional, cell-based
# T2 sequence (Q6RI86 whole entry): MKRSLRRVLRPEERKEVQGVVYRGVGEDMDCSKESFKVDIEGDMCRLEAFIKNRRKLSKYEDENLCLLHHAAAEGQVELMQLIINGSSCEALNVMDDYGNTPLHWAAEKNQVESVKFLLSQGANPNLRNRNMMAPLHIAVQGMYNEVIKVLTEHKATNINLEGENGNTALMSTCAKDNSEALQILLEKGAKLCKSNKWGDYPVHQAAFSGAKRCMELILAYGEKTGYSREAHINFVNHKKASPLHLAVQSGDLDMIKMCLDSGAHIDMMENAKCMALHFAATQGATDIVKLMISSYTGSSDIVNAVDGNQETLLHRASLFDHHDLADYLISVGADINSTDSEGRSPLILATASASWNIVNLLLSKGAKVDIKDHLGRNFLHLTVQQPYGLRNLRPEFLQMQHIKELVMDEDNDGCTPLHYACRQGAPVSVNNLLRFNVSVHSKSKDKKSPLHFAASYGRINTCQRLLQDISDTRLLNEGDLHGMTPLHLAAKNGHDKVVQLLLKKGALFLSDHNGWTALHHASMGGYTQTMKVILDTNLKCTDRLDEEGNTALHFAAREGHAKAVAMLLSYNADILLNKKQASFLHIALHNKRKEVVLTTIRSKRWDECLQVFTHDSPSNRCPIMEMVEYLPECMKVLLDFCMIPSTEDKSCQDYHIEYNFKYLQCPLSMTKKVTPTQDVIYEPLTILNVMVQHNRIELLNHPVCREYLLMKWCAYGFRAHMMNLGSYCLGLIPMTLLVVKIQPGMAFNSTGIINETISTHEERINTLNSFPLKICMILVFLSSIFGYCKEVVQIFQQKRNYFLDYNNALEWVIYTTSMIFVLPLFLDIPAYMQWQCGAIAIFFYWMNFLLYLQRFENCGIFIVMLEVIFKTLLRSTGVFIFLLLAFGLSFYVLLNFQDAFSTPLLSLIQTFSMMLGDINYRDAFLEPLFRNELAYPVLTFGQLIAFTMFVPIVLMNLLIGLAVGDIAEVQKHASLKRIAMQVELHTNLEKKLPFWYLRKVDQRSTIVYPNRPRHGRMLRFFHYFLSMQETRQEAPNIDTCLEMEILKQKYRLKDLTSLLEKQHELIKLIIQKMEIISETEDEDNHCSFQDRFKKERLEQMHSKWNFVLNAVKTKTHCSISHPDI
# [4] = target: T1, Transient receptor potential cation channel subfamily A member 1; assay: Antagonist activity at TRPA1 channel at 1 uM; format: functional
# [5] = target: T1, Transient receptor potential cation channel subfamily A member 1; assay: Antagonist activity at TRPA1 channel at 10 uM; format: functional
# [6] = target: T1, Transient receptor potential cation channel subfamily A member 1; assay: Antagonist activity at TRPA1 channel; format: functional
# [7] = target: Transient receptor potential cation channel subfamily V member 1 (Homo sapiens, UniProt Q8NER1); assay: Activation of TRPV1 channel
# Chain of Transient receptor potential cation channel subfamily V member 1 (Homo sapiens, UniProt Q8NER1) (Q8NER1 whole entry): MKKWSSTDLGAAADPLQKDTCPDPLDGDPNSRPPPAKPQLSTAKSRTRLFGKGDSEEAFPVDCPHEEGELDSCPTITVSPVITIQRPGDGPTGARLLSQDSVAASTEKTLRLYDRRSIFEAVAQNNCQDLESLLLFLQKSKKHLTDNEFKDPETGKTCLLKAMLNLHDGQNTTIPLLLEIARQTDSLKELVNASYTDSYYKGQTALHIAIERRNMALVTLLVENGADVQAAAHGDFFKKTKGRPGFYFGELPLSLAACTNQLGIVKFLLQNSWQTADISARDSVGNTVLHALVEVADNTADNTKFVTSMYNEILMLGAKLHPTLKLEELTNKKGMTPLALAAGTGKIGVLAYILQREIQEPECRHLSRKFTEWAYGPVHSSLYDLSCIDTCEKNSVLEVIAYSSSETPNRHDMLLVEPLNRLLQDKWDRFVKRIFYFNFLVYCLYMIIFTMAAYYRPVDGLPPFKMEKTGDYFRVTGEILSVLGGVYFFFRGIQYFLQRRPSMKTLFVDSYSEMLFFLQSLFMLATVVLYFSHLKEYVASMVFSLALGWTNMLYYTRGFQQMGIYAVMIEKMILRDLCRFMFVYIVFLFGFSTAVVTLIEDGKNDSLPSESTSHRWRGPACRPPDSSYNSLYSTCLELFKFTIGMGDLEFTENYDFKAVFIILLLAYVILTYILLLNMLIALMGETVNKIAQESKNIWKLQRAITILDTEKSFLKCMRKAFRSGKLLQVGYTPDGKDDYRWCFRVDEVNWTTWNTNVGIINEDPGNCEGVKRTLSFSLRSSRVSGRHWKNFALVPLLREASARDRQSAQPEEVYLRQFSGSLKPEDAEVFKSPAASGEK
# [8] = target: Transient receptor potential cation channel subfamily A member 1 (Mus musculus, UniProt Q8BLA8); assay: Agonist activity at mouse TRPA1 channel expressed in CHO cells assessed as increase in intracellular calcium influx; format: functional, cell-based
# Chain of Transient receptor potential cation channel subfamily A member 1 (Mus musculus, UniProt Q8BLA8) (Q8BLA8 whole entry): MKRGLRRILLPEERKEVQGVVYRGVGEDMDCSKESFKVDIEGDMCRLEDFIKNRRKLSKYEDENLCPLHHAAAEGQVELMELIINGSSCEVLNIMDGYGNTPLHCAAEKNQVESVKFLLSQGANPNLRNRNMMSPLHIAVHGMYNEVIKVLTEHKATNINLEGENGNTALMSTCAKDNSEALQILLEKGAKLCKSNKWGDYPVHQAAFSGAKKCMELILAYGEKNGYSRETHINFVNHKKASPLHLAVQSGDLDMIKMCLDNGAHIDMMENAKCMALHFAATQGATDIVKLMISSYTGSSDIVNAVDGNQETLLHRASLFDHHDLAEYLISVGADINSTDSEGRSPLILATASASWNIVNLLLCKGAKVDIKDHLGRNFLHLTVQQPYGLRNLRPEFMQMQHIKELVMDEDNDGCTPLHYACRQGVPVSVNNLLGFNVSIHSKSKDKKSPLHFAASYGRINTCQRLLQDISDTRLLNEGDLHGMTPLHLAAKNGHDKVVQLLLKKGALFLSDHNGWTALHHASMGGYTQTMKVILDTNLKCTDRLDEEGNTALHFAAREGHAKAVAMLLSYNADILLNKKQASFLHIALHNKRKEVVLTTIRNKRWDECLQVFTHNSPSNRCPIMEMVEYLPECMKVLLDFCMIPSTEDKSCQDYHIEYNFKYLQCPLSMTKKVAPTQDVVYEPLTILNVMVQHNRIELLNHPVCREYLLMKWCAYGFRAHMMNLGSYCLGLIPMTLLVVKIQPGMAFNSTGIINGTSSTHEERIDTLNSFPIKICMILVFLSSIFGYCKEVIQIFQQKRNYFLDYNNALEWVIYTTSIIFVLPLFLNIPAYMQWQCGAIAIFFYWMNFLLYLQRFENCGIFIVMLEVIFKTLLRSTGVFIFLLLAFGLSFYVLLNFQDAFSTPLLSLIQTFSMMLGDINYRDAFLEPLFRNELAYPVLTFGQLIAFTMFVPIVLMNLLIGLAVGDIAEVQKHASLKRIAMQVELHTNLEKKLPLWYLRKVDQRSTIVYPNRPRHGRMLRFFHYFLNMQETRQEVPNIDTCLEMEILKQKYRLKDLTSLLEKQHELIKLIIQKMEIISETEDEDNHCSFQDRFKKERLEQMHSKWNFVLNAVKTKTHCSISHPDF
# [9] = target: T1, Transient receptor potential cation channel subfamily A member 1; assay: Agonist activity at human TRPA1 channel expressed in CHO cells assessed as increase in intracellular calcium levels; format: functional, cell-based
# [10] = target: T2, Transient receptor potential cation channel subfamily A member 1; assay: Agonist activity at TRPA1 channel in rat DRG neurons assessed as increase in intracellular calcium influx; format: functional, cell-based
# [11] = target: Transient receptor potential cation channel subfamily V member 1 (Rattus norvegicus, UniProt O35433); assay: Activation of rat TRPV1 channel
# Chain of Transient receptor potential cation channel subfamily V member 1 (Rattus norvegicus, UniProt O35433) (O35433 whole entry): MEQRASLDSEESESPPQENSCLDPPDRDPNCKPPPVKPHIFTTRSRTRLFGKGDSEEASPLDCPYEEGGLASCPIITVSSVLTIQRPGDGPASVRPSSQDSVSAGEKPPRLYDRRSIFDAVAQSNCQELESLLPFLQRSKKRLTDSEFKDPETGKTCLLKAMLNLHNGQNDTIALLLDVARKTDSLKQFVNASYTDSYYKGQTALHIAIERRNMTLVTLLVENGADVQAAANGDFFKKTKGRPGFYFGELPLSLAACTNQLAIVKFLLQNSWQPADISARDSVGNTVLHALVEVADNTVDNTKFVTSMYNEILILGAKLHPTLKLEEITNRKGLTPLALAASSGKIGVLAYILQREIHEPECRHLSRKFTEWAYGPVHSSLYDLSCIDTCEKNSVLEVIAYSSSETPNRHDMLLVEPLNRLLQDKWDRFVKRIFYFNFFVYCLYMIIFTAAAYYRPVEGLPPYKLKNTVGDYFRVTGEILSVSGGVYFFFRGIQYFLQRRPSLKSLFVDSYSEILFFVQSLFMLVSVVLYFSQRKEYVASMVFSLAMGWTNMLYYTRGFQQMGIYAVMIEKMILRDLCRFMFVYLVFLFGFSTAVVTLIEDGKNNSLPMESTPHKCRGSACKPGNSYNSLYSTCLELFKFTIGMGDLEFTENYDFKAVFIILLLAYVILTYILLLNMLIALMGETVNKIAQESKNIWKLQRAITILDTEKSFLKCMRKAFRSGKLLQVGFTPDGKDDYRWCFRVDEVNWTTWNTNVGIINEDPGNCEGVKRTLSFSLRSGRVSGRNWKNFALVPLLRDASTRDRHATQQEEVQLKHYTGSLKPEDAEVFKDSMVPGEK
# [12] = target: T1, Transient receptor potential cation channel subfamily A member 1; assay: Agonist activity at human TRPA1 channel expressed in HEK293 cells assessed as increase in membrane currents; format: functional, cell-based
# [13] = target: T1, Transient receptor potential cation channel subfamily A member 1; assay: Antagonist activity at human TRPA1 channel expressed in CHO cells assessed as inhibition of cinnamaldehyde-induced intracellular calcium influx; format: functional, cell-based
# [14] = target: T1, Transient receptor potential cation channel subfamily A member 1; assay: Agonist activity at human TRPA1 channel expressed in HEK293 cells assessed as increase in intracellular calcium influx; format: functional, cell-based
# [15] = target: T1, Transient receptor potential cation channel subfamily A member 1; assay: Activation of TRPA1 channel expressed in CHO cells assessed as increase in intracellular calcium levels; format: cell-based
# T1 sequence (O75762 whole entry): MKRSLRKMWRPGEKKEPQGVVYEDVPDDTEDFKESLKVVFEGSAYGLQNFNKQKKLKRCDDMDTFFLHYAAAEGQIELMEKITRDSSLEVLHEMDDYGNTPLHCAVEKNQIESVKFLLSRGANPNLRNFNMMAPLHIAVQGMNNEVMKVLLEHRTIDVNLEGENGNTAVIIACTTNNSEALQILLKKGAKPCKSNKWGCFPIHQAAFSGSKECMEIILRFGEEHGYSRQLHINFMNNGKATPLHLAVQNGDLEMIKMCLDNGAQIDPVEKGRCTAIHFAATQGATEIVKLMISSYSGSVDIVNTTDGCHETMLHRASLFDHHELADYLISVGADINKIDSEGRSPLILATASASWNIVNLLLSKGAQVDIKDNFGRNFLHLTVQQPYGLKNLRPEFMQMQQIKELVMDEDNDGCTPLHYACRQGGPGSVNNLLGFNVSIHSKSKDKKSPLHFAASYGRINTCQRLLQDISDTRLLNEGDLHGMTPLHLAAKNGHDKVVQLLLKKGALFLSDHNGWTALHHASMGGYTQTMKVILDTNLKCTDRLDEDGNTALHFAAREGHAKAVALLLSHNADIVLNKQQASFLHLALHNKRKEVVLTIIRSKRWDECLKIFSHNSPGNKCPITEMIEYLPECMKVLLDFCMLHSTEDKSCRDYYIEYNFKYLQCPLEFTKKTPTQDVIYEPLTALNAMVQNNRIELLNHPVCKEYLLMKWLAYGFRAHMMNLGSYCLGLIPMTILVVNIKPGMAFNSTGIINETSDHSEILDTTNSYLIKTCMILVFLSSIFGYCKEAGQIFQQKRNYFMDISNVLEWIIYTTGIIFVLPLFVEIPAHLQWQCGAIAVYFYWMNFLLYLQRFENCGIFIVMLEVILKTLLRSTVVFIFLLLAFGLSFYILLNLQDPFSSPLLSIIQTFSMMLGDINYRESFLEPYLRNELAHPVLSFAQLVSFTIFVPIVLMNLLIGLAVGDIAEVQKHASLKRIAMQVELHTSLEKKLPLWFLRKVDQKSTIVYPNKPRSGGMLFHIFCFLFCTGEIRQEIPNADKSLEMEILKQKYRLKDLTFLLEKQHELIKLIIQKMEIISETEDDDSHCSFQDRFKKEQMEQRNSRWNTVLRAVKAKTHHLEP
compound,measurement,setting,value
CN1CCC[C@H]1c1cccnc1 [NICOTINE],EC50,[1],17 µM
COc1cccc(-c2csc(NC(=O)Cn3cnc4c3c(=O)n(C)c(=O)n4C)n2)c1,IC50,[2],< 1000 nM
CCCCC[C@H](O)/C=C/[C@H]1C=CC(=O)[C@@H]1C/C=C\CCCC(=O)O [PROSTAGLANDIN A2],EC50,[1],24 µM
CCCCCc1cc(O)c(C/C=C(\C)CCC=C(C)C)c(O)c1 [CANNABIGEROL],EC50,[3],3400 nM
CN1C(=O)c2cccc(CC(=O)Nc3nc(-c4ccc(Cl)c(Cl)c4)cs3)c2C1=O,inhibition,[4],86%
same,inhibition,[5],98%
same,IC50,[6],250 nM
Cn1c(=O)c2c(ncn2CC(=O)Nc2nc(-c3ccccc3F)cs2)n(C)c1=O,IC50,[2],< 1000 nM
CCCCC[C@H](O)/C=C/[C@H]1C=CC(=O)[C@@H]1CCCCCCC(=O)O [PROSTAGLANDIN A1],EC50,[1],15.1 µM
C/C=C/C=C/C=C\CC/C=C/C(=O)NCC(C)(C)O,EC50,[7],1100 nM
same,EC50,[1],6.6 µM
Cn1c(=O)c2c(ncn2CC(=O)Nc2nc(-c3cccc(Cl)c3)cs2)n(C)c1=O,IC50,[2],< 1000 nM
COC(=O)C1=C(C)NC(C)=C([N+](=O)[O-])C1c1ccccc1C(F)(F)F (centres undefined),EC50,[8],32.7 µM
COCCOC(=O)C1=C(C)NC(C)=C(C(=O)OC(C)C)C1c1cccc([N+](=O)[O-])c1 (centres undefined) [NIMODIPINE],EC50,[8],0.8 µM
CC1(C)CCC[C@]2(C)[C@@H](CC/C=C(/C=O)CC=O)[C@@H](C=O)CC[C@@H]12 [MIOGATRIAL],EC50,[9],0.13 µM
CN1C(=O)c2cccc(CC(=O)Nc3nc(-c4cc(F)c(OC(F)F)c(F)c4)cs3)c2C1=O,inhibition,[4],92%
same,inhibition,[5],99%
CC(C)=CCC/C(C)=C/CC/C(C)=C/CSc1ccccc1C(=O)O [SALIRASIB],EC50,[9],5 µM
C=C(C)[C@@H]1CCC(C)=C[C@H]1c1c(O)cc(CCCCC)cc1O [CANNABIDIOL],EC50,[3],96 nM
Cn1c(=O)c2c(ncn2CC(=O)Nc2nc(-c3cccc(F)c3)cs2)n(C)c1=O,IC50,[2],< 1000 nM
CN1C(=O)c2cccc(CC(=O)Nc3nc(-c4cc(F)c(C(F)(F)F)c(F)c4)cs3)c2C1=O,inhibition,[4],92%
same,inhibition,[5],100%
same,IC50,[6],250 nM
CCCCCC(O)/C=C/C=O (centres undefined) [4-HYDROXYNON-2-ENAL],EC50,[10],19.9 µM
S=C=NCCc1ccccc1 [PHENETHYLISOTHIOCYANATE],EC50,[1],10 µM
CN1C(=O)c2cccc(CC(=O)Nc3nc(-c4ccc(Cl)cc4)cs3)c2C1=O,inhibition,[4],39%
same,inhibition,[5],93%
same,IC50,[6],500 nM
C=CCSSCC=C,EC50,[9],7.55 µM
same,EC50,[1],125 µM
C=CCS[S+]([O-])CC=C (centres undefined) [ALLICIN],EC50,[11],51.2 µM
O=C(O)/C=C1/C(=O)N(CC2CCCC2)c2c(F)cccc21,EC50,[12],510 nM
CO/C(O)=C1\C(C)=NC(C)=C([N+](=O)[O-])[C@@H]1c1ccccc1C(F)(F)F,EC50,[8],20.8 µM
CN(C)C(=O)/C=C1/C(=O)N(CC2CCCC2)c2c(F)cccc21,EC50,[12],3760 nM
CC(C)CN1C(=O)/C(=C/C(=O)O)c2cc(F)ccc21,EC50,[12],4630 nM
O=C1/C(=C/c2nccs2)c2ccccc2N1Cc1ccccc1,EC50,[12],5650 nM
CC(C)c1ccc(NC(=O)Cc2cccc3c2C(=O)N(C)C3=O)cc1,inhibition,[4],18%
same,inhibition,[5],21%
CCC(CC)CN1C(=O)/C(=C/C(=O)N2CCOCC2)c2cccc(F)c21,EC50,[12],1290 nM
CCC(=N\O)/C(C)=C/c1ccc(C)nc1,IC50,[13],> 100 µM
CCC(=N\O)/C(C)=C/c1ccc(C(F)(F)F)nc1,IC50,[13],> 100 µM
Cc1ccc(C(C)C)cc1O [CARVACROL],EC50,[14],7 µM
CC1(C)CCC[C@]2(C)[C@@H](C=O)C(C=O)=CC[C@@H]12 [POLYGODIAL],EC50,[9],0.059 µM
CCCCC(CC)C1NC(=O)N(SC(Cl)(Cl)Cl)C1=O (centres undefined) [CHLORDANTOIN],EC50,[9],3 µM
CCCCC/C=C/C=C1/C(=O)C=C[C@@H]1C/C=C\CCCC(=O)O,EC50,[1],5.6 µM
CN1C(=O)c2cccc(CC(=O)Nc3nc(-c4ccc(C(F)(F)F)c(F)c4)cs3)c2C1=O,inhibition,[4],97%
same,inhibition,[5],100%
CN1C(=O)c2cccc(CC(=O)Nc3nc(-c4cccc(C(F)(F)F)c4)cs3)c2C1=O,inhibition,[4],60%
same,inhibition,[5],96%
same,IC50,[6],500 nM
Cc1cc(-c2csc(NC(=O)Cc3cccc4c3C(=O)N(C)C4=O)n2)ccc1Cl,inhibition,[4],83%
same,inhibition,[5],91%
same,IC50,[6],250 nM
C=CCSSSCC=C [ALLITRIDIN],EC50,[9],0.49 µM
S=C=NCc1ccccc1 [BENZYL ISOTHIOCYANATE],EC50,[1],0.319 µM
COC(=O)c1cccc(CN2C(=O)/C(=C/C(N)=O)c3ccccc32)c1,EC50,[12],1200 nM
COC(=O)C1=C(C)NC(C)=C(C(=O)OC)C1c1ccccc1[N+](=O)[O-] [NIFEDIPINE],EC50,[8],0.4 µM
O=C(O)/C=C1/C(=O)N(Cc2ccccc2)c2ccc(F)cc21,EC50,[12],4450 nM
CO/C(O)=C1\C(C)=NC(C)=C([N+](=O)[O-])[C@H]1c1ccccc1C(F)(F)F,EC50,[8],41.5 µM
CCOC(=O)C1=C(C)NC(C)=C(C(=O)OC)C1c1cccc([N+](=O)[O-])c1 (centres undefined) [NITRENDIPINE],EC50,[8],3.8 µM
CCCCC[C@H](O)/C=C/[C@H]1C=CC(=O)[C@H]1C/C=C\CCCC(=O)O,EC50,[1],22.4 µM
C=C(C)C1CC=C(C=O)CC1 (centres undefined),EC50,[1],41 µM
CCCCCc1cc(O)c2c(c1)OC(C)(C)[C@@H]1CCC(C)=C[C@@H]21 [DRONABINOL],EC50,[3],230 nM
CCCCCc1cc(O)c2c(c1C(=O)O)OC(C)(C)[C@@H]1CCC(C)=C[C@@H]21 [TETRAHYDROCANNABINOL ACID],EC50,[3],240 nM
O=C(O)/C=C1/C(=O)N(CC2CCCCC2)c2ccccc21,EC50,[12],4400 nM
CC1(C)CCC[C@@]2(C)[C@H]1CC[C@@]1(CO1)[C@@H]2CC/C=C(/C=O)CC=O [MIOGADIAL],EC50,[9],0.2 µM
O=C(O)/C=C1/C(=O)N(CC2CCCC2)c2ccccc21,EC50,[12],3000 nM
C=C(C)[C@@H]1CCC(C)=C[C@H]1c1c(O)cc(CCCCC)c(C(=O)O)c1O [CANNABIDIOLIC ACID],EC50,[3],12000 nM
CCC(=N\O)/C(C)=C/c1cnc2ccccc2c1,IC50,[13],> 100 µM
C=CCSCC=C [DIALLYL SULFIDE],EC50,[9],254 µM
O=C(O)/C=C1/C(=O)N(CC2CCC2)c2c(F)cccc21,EC50,[12],1160 nM
COC(=O)C1=C(C)NC(C)=C(C(=O)OCCN(C)Cc2ccccc2)C1c1cccc([N+](=O)[O-])c1 (centres undefined) [NICARDIPINE],EC50,[8],0.5 µM
CC(C)CN1C(=O)/C(=C/C(=O)O)c2cccc(F)c21,EC50,[12],830 nM
Cc1ccc(N=C=O)cc1N=C=O [TOLUENE DIISOCYANATE],EC50,[14],10 µM
CCc1ccc(-c2csc(NC(=O)Cn3cnc4c3c(=O)n(C)c(=O)n4C)n2)cc1,IC50,[2],< 1000 nM
CCC(=N\O)/C(C)=C/c1cncc2ccccc12,IC50,[13],> 100 µM
CCN(CC)C(=S)SSC(=S)N(CC)CC,EC50,[9],3 µM
CCOc1ccccc1-c1csc(NC(=O)Cn2cnc3c2c(=O)n(C)c(=O)n3C)n1,IC50,[2],< 1000 nM
O=C/C=C/c1ccccc1,EC50,[15],6.5 µM
CC(C)CN1C(=O)/C(=C/C(=O)O)c2cccc(Cl)c21,EC50,[12],610 nM
NC(=O)c1cccc(-c2cccc(OC(=O)NC3CCCCC3)c2)c1 [URB-597],EC50,[14],24.5 µM
Cn1c(=O)c2c(ncn2CC(=O)Nc2nc(-c3ccccc3)cs2)n(C)c1=O,IC50,[2],< 1000 nM
CCC(=N\O)/C(C)=C/c1cnccc1C,IC50,[13],> 100 µM
CC(C)=CCC/C(C)=C/CC/C(C)=C/CSCC(=O)O [FARNESYLTHIOACETIC ACID],EC50,[9],90 µM
NC(=O)/C=C1/C(=O)N(CC2CCCC2)c2c(F)cccc21,EC50,[12],660 nM
CCCCCc1cc(O)c2c(c1)OC(C)(CCC=C(C)C)C=C2 (centres undefined) [CANNABICHROMENE],EC50,[3],60 nM
same,EC50,[10],34.3 µM
C=CC=O [ACROLEIN],EC50,[1],0.8 µM
CC(C)CCC(=O)c1ccoc1 [PERILLAKETONE],EC50,[1],19.7 µM
C/C=C/C=O [CROTONALDEHYDE],EC50,[1],16 µM
Cn1c(=O)c2c(ncn2CC(=O)Nc2nc(-c3ccc(Br)cc3)cs2)n(C)c1=O,IC50,[2],< 1000 nM
CN1C(=O)c2cccc(CC(=O)Nc3nc(-c4ccc(I)cc4)cs3)c2C1=O,inhibition,[4],76%
same,inhibition,[5],95%
same,IC50,[6],< 250 nM
